From PubChem BioAssay AID504382 (The Scripps Research Institute Molecular Screening Center, 2011)
Screen size: about 2,500 compounds; about 460 (18%) were called active.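 Rule for the calls: active = mean activation above a cutoff of low control average plus 3 SD from the earlier screen (cut at about 12% in these data); inactive = the rest.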 A selection follows.

Assay: IANBD-channel fluorescence artefacts in buffer – biochemical, artefact control for cardiac RTF calcium sensitizer project, confirmation (AID 504382)
Details: IANBD fluorescence interference counterscreen, EC20 Ca2+, at 7.2 µM, active compounds read high, scaled: EC20 calcium 0, EC100 calcium 100
How it was run: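 Medium: MOPS/KCl/MgCl2/EGTA/NTA/DTT buffer, pH 7.2 | Reagent: EC20 calcium, 0.472 mM | Compound dosing: 7.2 µM single dose | Times: 15 min compound exposure at 25 °C | Signal: Fluorescence, 480/540 nm | Measure: Interference relative to controls | Repeats: Triplicate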
In the case of `CCc1ccccc1SCc1noc(C(=O)NCC2CCCO2)c1C(=O)O` (stereo unspecified), the fluorescence artifact activation was 0.19% (inactive).
In the case of `O=C(Nc1ccc(F)cc1F)c1ccc(COc2c(F)c(F)cc(F)c2F)o1`, the fluorescence artifact activation was -0.01% (inactive).
With `CCOC(=O)CNc1ccc2c(c1)OCO2` the fluorescence artifact activation was 2.35% (inactive).
In the case of `Cc1nc([N+](=O)[O-])c(Sc2nc3ccccc3n2C)n1Cc1ccccc1`, the fluorescence artifact activation was 17.2% (active).
In the case of `CCOC(=O)C1=C(COC(=O)c2ccc3ccccc3c2O)NC(=O)NC1C` (stereo unspecified), the fluorescence artifact activation was 0.49% (inactive).
With `O=C1c2ccccc2C(Nc2cccnc2)N1Cc1ccccc1Cl` (stereo unspecified) the fluorescence artifact activation was 10.4% (inactive).
For `O=C(NCc1ccco1)c1cccc2c1C(=O)c1ccc(N3CCC(Cc4ccccc4)CC3)cc1S2(=O)=O`, the fluorescence artifact activation was 24.3% (active).
For `O=C(Cc1ccccc1)Nn1c(O)c(/C=C2\C=Nc3ccccc32)sc1=S`, the fluorescence artifact activation was 29.4% (active).
For `Cc1c(Br)c(C(=O)N2CCc3ccccc32)nn1C`, the fluorescence artifact activation was 0.13% (inactive).
In the case of `S=C(Nc1cc(Cl)ccc1Oc1ccccc1)N1CCN(c2ccccn2)CC1`, the fluorescence artifact activation was 23.1% (active).
For `CN(C)c1ccc(/C=C/c2ccc3ccccc3n2)cc1`, the fluorescence artifact activation was 0.06% (inactive).
For `CN1CC=C2C(C#N)=C(N)C(C#N)(C#N)[C@H](c3ccoc3)[C@H]2C1`, the fluorescence artifact activation was 8.68% (inactive).
With `O=C(c1ccc(F)cc1)N1CCN=C1c1ccccc1` the fluorescence artifact activation was 0.24% (inactive).
With `CCN1C(=O)[C@@H]2Cc3c([nH]c4ccccc34)C(c3ccc(OC)cc3)N2C1=S` (stereo partly specified) the fluorescence artifact activation was -0.08% (inactive).
In the case of `Cc1ccc(C(=O)NNC(=O)CSc2nnc(-c3ccncc3)n2-c2ccc(C)cc2)cc1`, the fluorescence artifact activation was 0.09% (inactive).
For `CCC(=O)N1CCN(c2nc(C)nc3sc(C)c(C)c23)CC1`, the fluorescence artifact activation was 0.08% (inactive).
For `O=C(O)C1CCC(CNCc2ccccc2Cl)CC1` (stereo unspecified), the fluorescence artifact activation was 0.76% (inactive).
In the case of `CCN(CC)c1ccc2cc(C(C)=O)c(=O)oc2c1`, the fluorescence artifact activation was 0.03% (inactive).
For `COC(=O)CNC(=O)COC(=O)c1cc(F)c(F)cc1Cl`, the fluorescence artifact activation was 0.55% (inactive).
With `Cc1cc(Cl)ccc1OCC(=O)Nc1nc(-c2cccs2)cs1` the fluorescence artifact activation was 0.04% (inactive).
For `COc1ccc(-n2c(C)cc(/C=C3\SC(=S)N(Cc4ccco4)C3=O)c2C)cc1`, the fluorescence artifact activation was 91.9% (active).
With `CC(C)C[C@@H](CN=[N+]=[N-])N1CCN(C)CCC1=O` the fluorescence artifact activation was 0.09% (inactive).
In the case of `C=CCn1c(SCC(=O)Nc2nccs2)nnc1-c1ccco1`, the fluorescence artifact activation was 0.29% (inactive).
With `Cc1cc(Br)c2c(c1)C(O)(N1CCCCC1C)C(=O)N2` (stereo unspecified) the fluorescence artifact activation was 1.99% (inactive).
In the case of `COc1ccc(C)cc1NC(=O)CC1COc2ccccc2O1` (stereo unspecified), the fluorescence artifact activation was 0.06% (inactive).
For `Cc1c(O)ccc(/C(Cc2ccc3ccccc3n2)=N\N)c1O`, the fluorescence artifact activation was -0.02% (inactive).
In the case of `CCSC1=NSC2=NC(=O)/C(=C\c3coc4ccccc4c3=O)C(=N)N12`, the fluorescence artifact activation was 24.5% (active).
In the case of `CCOC(=O)C1(CCc2ccccc2)CCN(C(=O)c2occc2C)CC1`, the fluorescence artifact activation was 3.37% (inactive).
With `CC(Oc1ccc(S(=O)(=O)N2CCCC2)cc1[N+](=O)[O-])C(=O)N(C)c1ccccc1` (stereo unspecified) the fluorescence artifact activation was 0.2% (inactive).
With `COc1cccc2c1C(=O)c1c(O)c3c(c(O)c1C2=O)C[C@@](O)(C(=O)CO)C[C@@H]3OC1CC(N)C(O)C(C)O1` (stereo partly specified) the fluorescence artifact activation was 0.06% (inactive).
In the case of `Fc1ccc(CN2CC[C@H]3C=CCc4cccc(c43)C2)cc1`, the fluorescence artifact activation was 52.5% (active).
With `Cc1ccc(-n2nc(C)c(=O)c(-c3ccccc3)c2NC(=O)c2cccs2)cc1` the fluorescence artifact activation was 1.25% (inactive).
For `O=C1CCC[C@@H]2C[C@@]3(C[C@@H]4CCN1[C@H]24)Nc1cc([N+](=O)[O-])ccc1NC3=NC1CCCCC1`, the fluorescence artifact activation was 10.3% (inactive).
With `O=C(N/C(=C/c1cn(-c2ccccc2)nc1-c1ccccc1)C(=O)N1CCOCC1)c1ccc(Cl)cc1Cl` the fluorescence artifact activation was 3.44% (inactive).
For `COc1ccc(N=C(N)N=C(N)N)c(OC)c1`, the fluorescence artifact activation was 0% (inactive).
In the case of `CN1C(=O)/C(=C\C=C2/CCCN2C)N(C)C1=S`, the fluorescence artifact activation was 56.9% (active).
In the case of `COc1ccc(/C=N/NC(=O)c2cccnc2)cc1CN1CCOCC1`, the fluorescence artifact activation was 6.25% (inactive).
In the case of `COc1ccc(S(=O)(=O)N2CN(Cc3ccco3)c3nc4ccccc4nc32)cc1`, the fluorescence artifact activation was 37.3% (active).
With `Cc1ccc(S(=O)(=O)c2cccc(S(=O)(=O)N3CCOCC3)c2)cc1S(=O)(=O)N1CCOCC1` the fluorescence artifact activation was 6.87% (inactive).
For `CCOC(=O)C1=C(C)NC(=O)/C1=C\N(C)C`, the fluorescence artifact activation was 0.04% (inactive).
With `COc1ccccc1C(=O)NN(C)C1=NS(=O)(=O)c2ccccc21` the fluorescence artifact activation was 0.12% (inactive).
With `COc1ccc(N(C)S(=O)(=O)c2ccc(Cl)c(C(=O)NCCc3ccc(Cl)cc3)c2)cc1` the fluorescence artifact activation was 35.3% (active).
With `CCCCn1c(=O)[nH]c2nc3cc(N)ccc3nc2c1=O` the fluorescence artifact activation was 0.06% (inactive).
In the case of `CCN(CC)c1ccc(/C=C(/C#N)C(=O)NCc2ccccc2)o1`, the fluorescence artifact activation was 0.1% (inactive).
With `CC(C)CC1C(C#N)=C(N)SC(N)=C1C#N` the fluorescence artifact activation was 0.12% (inactive).
In the case of `CSc1nnc(N(CCC#N)CCC#N)s1`, the fluorescence artifact activation was 11.2% (inactive).
With `COc1ccc(N/C=C2\C(=O)CCc3c2oc2cc(Cl)c(O)c(Cl)c32)cc1` the fluorescence artifact activation was 12.7% (active).
For `Cn1c(=O)cc(SCC(=O)NCC2COc3ccccc3O2)c2ccccc21` (stereo unspecified), the fluorescence artifact activation was 0.03% (inactive).
In the case of `CC1(C)NC(=O)N(CCCCOc2ccc(Cl)cc2)C1=O`, the fluorescence artifact activation was 0.28% (inactive).
With `O=C(CSc1nnc(-c2ccco2)o1)NC1CCCCC1` the fluorescence artifact activation was -0.05% (inactive).
In the case of `COC(=O)C1CCN(C(=O)CN2C(=O)c3ccccc3S2(=O)=O)CC1`, the fluorescence artifact activation was 818% (active).
In the case of `COc1cccc(CNC(=O)CN(C)S(=O)(=O)c2ccc3c(c2)c(=O)n(C)c(=O)n3C)c1`, the fluorescence artifact activation was 0.24% (inactive).
In the case of `CCn1cc(/C=C/c2cc[n+](C)cc2)c2ccccc21`, the fluorescence artifact activation was 0.09% (inactive).
In the case of `COc1ccc(OC)c(NC(=O)c2cc(S(=O)(=O)N(C)C)ccc2N2CCCC2)c1`, the fluorescence artifact activation was 0.05% (inactive).
For `CC1CC(C)CN(S(=O)(=O)N2CCCC(C(=O)NC3CCCCC3)C2)C1` (stereo unspecified), the fluorescence artifact activation was 78.2% (active).
In the case of `Cc1ccc(CNc2cccnc2)cc1`, the fluorescence artifact activation was 0.43% (inactive).
For `COc1ccc(C(=O)N/N=C/c2sc3ccccc3c2O)cc1`, the fluorescence artifact activation was 1.31% (inactive).
With `O=C(Cc1cccs1)N1CCN(S(=O)(=O)c2cc(Cl)ccc2Cl)CC1` the fluorescence artifact activation was 1.88% (inactive).
In the case of `CC(C)(CN1CCc2ccccc2C1)NS(=O)(=O)c1ccc(Cl)cc1`, the fluorescence artifact activation was 0.2% (inactive).
For `CSc1ccc(C2C(C(=O)c3ccco3)=C(O)C(=O)N2c2nnc(SC)s2)cc1` (stereo unspecified), the fluorescence artifact activation was 7.57% (inactive).
In the case of `Cc1ccc(C(C)NC(=O)c2cccs2)cc1C` (stereo unspecified), the fluorescence artifact activation was 174% (active).
